Measured values taken from ChEMBL document CHEMBL3108757, “Synthesis and cytostatic evaluation of 4-N-alkanoyl and 4-N-alkyl gemcitabine analogues” (J Med Chem, 2014).
pIC50: −log10 of the molar value.

How the values were obtained:
HeLa = assay: Cytostatic activity against human HeLa cells after 4 days by coulter counter analysis; type: functional, cell-based; conditions: 96 h
Outline: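 HeLa cervix carcinoma cultures exposed to compound, 4 days at 37 °C; viable cells counted by Coulter counter; IC50 is the concentration giving 50% inhibition of proliferation.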

CCRF-CEM [1] = assay: Cytostatic activity against human dCK-deficient CEM cells after 3 days by coulter counter analysis; type: functional, cell-based; conditions: 72 h
Outline: (§1)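 CEM T-lymphocyte cultures exposed to compound, 3 days at 37 °C; living cells counted by Coulter counter; IC50 is the concentration inhibiting proliferation by 50%.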

CCRF-CEM [2] = assay: Cytostatic activity against human CEM cells after 3 days by coulter counter analysis; type: functional, cell-based; conditions: 72 h; outline: as §1
L1210 = assay: Cytostatic activity against mouse L1210 cells after 2 days by coulter counter analysis; type: functional, cell-based; conditions: L1210, 48 h
Outline: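 Murine leukemia L1210 cultures exposed to compound, 2 days at 37 °C; living cells counted by Coulter counter; IC50 is the concentration inhibiting proliferation by 50%.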

MCF7 = assay: Cytostatic activity against human MCF7 cells after 4 days by coulter counter analysis; conditions: MCF7, 96 h
Liver [3] = assay: Prodrug conversion in mouse liver assessed as dFdU formation at 100 uM after 2 hrs by HPLC analysis; type: ADME, tissue-based
Outline: (§2)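 Compound at 100 μM in murine liver extract in PBS, 37 °C; sampled at 0, 30 and 120 min; reverse-phase RP-18 HPLC (acetonitrile/H₂O) resolving dFdU and gemcitabine.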

Liver [4] = assay: Prodrug conversion in mouse liver at 100 uM after 2 hrs by HPLC analysis; type: ADME, tissue-based; outline: as §2
Serum [5] = assay: Prodrug conversion in human serum assessed as dFdU formation at 100 uM up to 240 mins by HPLC analysis; type: ADME, cell-free; conditions: 4 h
Outline: (§3)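 Compound at 100 μM in 50% human serum in PBS, 37 °C; aliquots taken at 0, 60 and 240 min; reverse-phase RP-18 HPLC (acetonitrile/H₂O) resolving dFdU and gemcitabine.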

Serum [6] = assay: Prodrug conversion in human serum assessed as gemicitabine formation at 100 uM by HPLC analysis; type: ADME, cell-free; outline: as §3
CCRF-CEM [7] = assay: Ratio of IC50 for human dCK-deficient CEM cells to IC50 for human CEM cells; type: functional
[8] = target: Deoxycytidine kinase (Homo sapiens) (UniProt P27707); assay: Activity at recombinant dCK (unknown origin) at 100 uM by HPLC analysis
Sequence of Deoxycytidine kinase (Homo sapiens) (P27707 whole entry, looked up): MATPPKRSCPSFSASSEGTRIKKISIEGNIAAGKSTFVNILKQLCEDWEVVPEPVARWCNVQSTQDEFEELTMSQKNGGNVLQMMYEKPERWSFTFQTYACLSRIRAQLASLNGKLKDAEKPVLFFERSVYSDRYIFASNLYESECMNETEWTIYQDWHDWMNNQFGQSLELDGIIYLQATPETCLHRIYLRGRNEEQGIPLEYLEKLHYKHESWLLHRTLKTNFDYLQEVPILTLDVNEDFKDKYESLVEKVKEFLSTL

Liver [9] = assay: Prodrug conversion in mouse liver assessed as dFdU formation at 100 uM by HPLC analysis; type: ADME, tissue-based; outline: as §2
Liver [10] = assay: Prodrug conversion in mouse liver assessed as gemicitabine formation at 100 uM by HPLC analysis; type: ADME, tissue-based; outline: as §2
Serum [11] = assay: Metabolic stability in human serum assessed as dFdU formation at 100 uM up to 240 mins by HPLC analysis; type: ADME, cell-free; conditions: 4 h; outline: as §3

Stability (Liver [3]) | Stability (Liver [4]) | Stability (Serum [5]) | Stability (Serum [6]) | Activity [8] [%] | Drug metabolism (Liver [9]) | Drug metabolism (Liver [10]) | Drug metabolism (Serum [5]) | Drug metabolism (Serum [6]) | Stability (Serum [11]) | SMILES | pIC50 (HeLa) | pIC50 (CCRF-CEM [1]) | pIC50 (CCRF-CEM [2]) | pIC50 (L1210) | pIC50 (MCF7) | Ratio IC50 (CCRF-CEM [7])
– | – | – | – | – | – | – | – | – | – | C=CCCCCCCCCC(=O)Nc1ccn([C@@H]2O[C@H](CO)[C@@H](O)C2(F)F)c(=O)n1 | 7.92 | 4.92 | 7.15 | 7.74 | 8.21 | –
Stable | Stable | Stable | Stable | – | – | – | – | – | – | O=c1nc(NCCCCCCCCCCCO)ccn1[C@@H]1O[C@H](CO)[C@@H](O)C1(F)F | 4.66 | 3.85 | 4.07 | 4.54 | 4.57 | 2
– | – | – | – | – | – | – | – | – | – | C=CCCCCCCC(=O)Nc1ccn([C@@H]2O[C@H](CO)[C@@H](O)C2(F)F)c(=O)n1 | 7.38 | 4.70 | 6.85 | 7.62 | 8.10 | –
– | – | – | – | < 1 | – | – | – | – | – | C=CCCCCCCCCCCC(=O)Nc1ccn([C@@H]2O[C@H](CO)[C@@H](O)C2(F)F)c(=O)n1 | 7.89 | 5.17 | 7.16 | 7.68 | 8.10 | –
– | – | – | – | – | Active | Active | Active | Active | – | O=C(CCCCCCCCCCO)Nc1ccn([C@@H]2O[C@H](CO)[C@@H](O)C2(F)F)c(=O)n1 | 7.31 | 4.72 | 6.62 | 7.64 | 8.09 | –
– | – | – | – | < 1 | – | – | – | – | – | O=C(CCCCCCCCCCF)Nc1ccn([C@@H]2O[C@H](CO)[C@@H](O)C2(F)F)c(=O)n1 | 7.96 | 5.14 | 7.23 | 7.28 | 8.11 | –
– | – | – | – | 15 | – | – | – | – | Unstable | Nc1ccn([C@@H]2O[C@H](CO)[C@@H](O)C2(F)F)c(=O)n1 [GEMCITABINE] | 8.00 | 5.12 | 7.16 | 7.89 | 8.14 | –
– | – | – | – | – | – | – | – | – | – | C=CCCCCCCCCCNc1ccn([C@@H]2O[C@H](CO)[C@@H](O)C2(F)F)c(=O)n1 | 5.47 | 4.22 | 4.89 | 5.15 | 4.55 | 4.6
– | – | – | – | – | – | – | – | – | – | O=c1nc(NCCCCCCCCCCCF)ccn1[C@@H]1O[C@H](CO)[C@@H](O)C1(F)F | 4.77 | 3.87 | 4.55 | 4.55 | 4.59 | 4.8
– | – | – | – | – | – | – | – | – | – | CCCC(CCC)C(=O)Nc1ccn([C@@H]2O[C@H](CO)[C@@H](O)C2(F)F)c(=O)n1 [LY-2334737] | 6.12 | 3.79 | 5.28 | 5.96 | 6.26 | –
– | – | – | – | – | – | – | – | – | – | CCCCCCCCCCC(=O)Nc1ccn([C@@H]2O[C@H](CO)[C@@H](O)C2(F)F)c(=O)n1 | 8.05 | 5.24 | 7.22 | 7.85 | 8.28 | –
